These results are taken from the EternaBench riboswitch data.

By apparent Kd is commonly meant the concentration giving half-maximal binding under the conditions of the assay.

The series concerns MS2 coat protein. Kind of series: apparent Kd, MS2 coat protein; higher = weaker binding; RNA-MaP array; FMN 200 µM where present. The gist of the method: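 Green signal was scaled to red-channel RNA signal and control-cluster median Fmax, and the apparent Kd was taken as the median of filtered per-cluster binding-curve fits. The binding series used SNAP-549-labelled MS2 coat protein from 0.7 or 1.5 nM, doubling to 3 µM, on designs transcribed by stalled E. coli RNA polymerase on Illumina sequencing-chip clusters. Each series ran without and then with constant ligand in 100 mM Tris-HCl pH 7.5, 80 mM KCl, 4 mM MgCl2, BSA, DTT, yeast tRNA and Tween-20.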

[1] abbreviates: designed as: OFF switch for flavin mononucleotide, no ligand.
Setting [2] is: ligand present: flavin mononucleotide, designed as: OFF switch for flavin mononucleotide.
The mark [3] stands for this setting: designed as: ON switch for flavin mononucleotide, no ligand.
The mark [4] stands for this setting: ligand present: flavin mononucleotide, designed as: ON switch for flavin mononucleotide.

Regarding “GUCGGAAACGACAAUGAUAGGACUGAGGAUAUACGUAUAAAUAUCCUCACAUGAGGAUCACCCAUGUAGAAGGCAGUCCUAUCU”, the “apparent Kd” value worked out at 13.2 nM under setting [1] and 167 nM under setting [2].
For “GUCAGCUCGUGAGGAUAUACAUGUGCUGGAAACAGCACUAAUAGAAUCACAUGAGGAUCACCCAUGUAGAAGGCACGAGCUGAU”, the “apparent Kd” value reads like this: under setting [1], 16.9 nM; under setting [2], 40.8 nM.
On to “CUCCUGCGAGGAUAUACAUAGUGACGUCUGUUUGGUCUUAAACAUGAGGAUCACCCAUGUAGAAGGUGCGUCAC”, for which the “apparent Kd” value worked out at 17.5 nM under setting [1] and 16.9 nM under setting [2].
In the case of “UCUAUGCAGACCCUUAUAAAACAUGAGGAUCACCCAUGUGAGAGAAGGGCCUAACGGCAGAGAAGGCAGGAUAUCUUAUGAUGG”, the “apparent Kd” value runs as follows: under setting [1], 7.46 nM; under setting [2], 12.9 nM.
For “CCUCUGUAAGGAUAUACGGAGACGGCUGGAAUCAGUGGAAAGUAGAAGGUACAUGAGGAUCACCCAUGUGAGAC”, the “apparent Kd” value under setting [1] was found to be 21.1 nM and the “apparent Kd” value under setting [2] worked out at 66.2 nM.
As to “AUAAGGUUCUUCAAGGUGCUACAUGAGGAUCACCCAUGUGAGAGAAGGGCCCGUGGACUUGGAGGGUAGGAUAUCUCCAUGCGU”, the “apparent Kd” value came to 8.32 nM under setting [1] and 10.1 nM under setting [2].
“AAACGACGUCAGAAGGCCGAUGGAUUUGACCACGGAGGAUAUGACAUGAGGAUCACCCAUGUGGUGCUUCUAACCCGCUGGGCC”: the “apparent Kd” value was found to be 501 nM under setting [1] and 69.7 nM under setting [2].
Turning to “UUAUUAUGUGUAGGAUAUGCAUAUUACUAUUAUGCAGAAGGACAUGAGGAUCACCCAUGUAUAUUAUUAUUAUAUAUUAUAUAU”, the “apparent Kd” value by setting is: under setting [1], 14.9 nM; under setting [2], 22.4 nM.
Turning to “UUUUAGCUAGGAUAUACAUUUUUUUUAUUAUCCUCAUUAUUACAUGAGGAUCACCCAUGUAGAAGGAGCAUUUU”, the “apparent Kd” value under setting [1] came out at 237 nM and the “apparent Kd” value under setting [2] worked out at 313 nM.
Consider “AGAAACUACGAGAAGGACAUAUGGUACUUCAGUUACAUGAGGAUCACCCAUGUAGGAUAUCGUAGUUUCAGGAUCGUGAGAUCA”, for which the “apparent Kd” value is, setting by setting: under setting [1], 22 nM; under setting [2], 169 nM.
Regarding “UUAAAUCAUGUAGGAUAUGCAUGGCGAAGCUACGCAGAAGGACAUGAGGAUCACCCAUGUGCUAGCGACAGAGAACUGUUGCAA”, the “apparent Kd” value is, setting by setting: under setting [1], 56.9 nM; under setting [2], 311 nM.
Regarding “AAAUAAAGGACUAAGGAUAUAUCGCAUGACACAUGAGGAUCACCCAUGUGGUAACACAGAGGGUGAUAGAAGGUAGUCCACAAACA”, the “apparent Kd” value under setting [3] came to 404 nM and the “apparent Kd” value under setting [4] stood at 75.8 nM.
As to “UGAGCAUCAGGAUAUAUAUGGCGACCGUGAGGUCGAAGGUUACAUGAGGAUCACCCAUGUAGAAGGGAUGUUCU”, the “apparent Kd” value under setting [1] worked out at 36.6 nM and the “apparent Kd” value under setting [2] was found to be 147 nM.
For “ACGGAACAUGAGGAUCACCCAUGUAUCUGAAAUAUGGACUCACAGGAUAUUCAGAGUUGCCAAUCGGAGAAGGGUGACUCCAGA”, the “apparent Kd” value was determined as 25.5 nM under setting [3] and 17.2 nM under setting [4].
In the case of “CCGGAAUAGCAGGAUAUAGGAGUCGAUAGACACCUAGAAGGGCUGACAUGAGGAUCACCCAUGUGUCCUACCGG”, the “apparent Kd” value came to 81.2 nM under setting [1] and 50.8 nM under setting [2].
Consider “CUCUAUCAUGUAGGAUAUGCGUGUCGAAGCUAUGCAGAAGGACAUGAGGAUCACCCAUGUCUUACUGUCUGCGGACGGACAGGG”, for which the “apparent Kd” value is, setting by setting: under setting [1], 22.4 nM; under setting [2], 53.9 nM.
Turning to “AGGUACAUGAGGAUCACCCAUGUAAGAGACCUCAUGCGAUGUAGAAGGAUUAUCCGAGAAGAGGAAUAGGAUAUACAUGAGAAA”, the “apparent Kd” value under setting [1] was determined as 158 nM and the “apparent Kd” value under setting [2] stood at 127 nM.
On to “CUUCGUAUAGAGGAUAUAGGAUACUACGGUGUCCUAGAAGGCUGUACAUGAGGAUCACCCAUGUACUUCAGAUC”, for which the “apparent Kd” value is, setting by setting: under setting [1], 11.7 nM; under setting [2], 13.5 nM.
Take “GCUCUAUGCUAGAAGGCGUGAAACAUGAGGAUCACCCAUGUCAAAGAAGUGAGGAUAUAGCAUAGAGCAAAAGUGCGAAAGCAC”: the “apparent Kd” value was determined as 16.9 nM under setting [3] and 7.32 nM under setting [4].
For the sequence “UAGAUGGGAGGAUAUGCGUAGAUACGGAUUCGUGUAGUGCUACAUGAGGAUCACCCAUGUAGAAGGCCCGUCUU”, the “apparent Kd” value reads like this: under setting [1], 15.2 nM; under setting [2], 18.3 nM.
On to “AUUUAUGGCCAGAAGGACAUGAGGAUCACCCAUGUAGGAUAUGGACGAUUUUACUCGGCGGUUCGUUUAGGAAGCACCGGCGGU”, for which the “apparent Kd” value runs as follows: under setting [3], 8.58 nM; under setting [4], 5.91 nM.
On to “UCGUUGUCAGGAUAUCGUGUAUACAACUUUAGUUUUAUGUUCGAGAAGGGACAUGAGGAUCACCCAUGUUACGU”, for which the “apparent Kd” value runs as follows: under setting [1], 65 nM; under setting [2], 239 nM.
For “GUCAGCUCGUGAGGAUAUACAACACUGCUUCGGCAGUGUAUUAAGAUCACAUGAGGAUCACCCAUGUAGAAGGCACGUGCUGAU” the same measures were 12.5 nM and 276 nM.
For “GCUAGUCAUGUCAGGAUAUGCAGUUCCUUGGAACUGCAGAAGGGACAUGAGGAUCACCCAUGUGCCUAGCUAGC”, the “apparent Kd” value under setting [1] is 41.1 nM and the “apparent Kd” value under setting [2] came to 357 nM.
Turning to “AAAAUGGUCUAGGAUAUGACAAAUCUGAGCACGUCAGAAGGAGACACAUGAGGAUCACCCAUGUGGGUGCGAAA”, the “apparent Kd” value by setting is: under setting [1], 36.1 nM; under setting [2], 189 nM.
For the sequence “GUAAGCUCGUGAGGAUAUACAACACUGCUUCGGCAGUGUAUUAAGAUCACAUGAGGAUCACCCAUGUAGAAGGCACGAGCUGAU”, the “apparent Kd” value is, setting by setting: under setting [1], 13.8 nM; under setting [2], 245 nM.
Turning to “AACGCACGAGAUGGCUGGGAUACUAAGGAUAUGACAUGAGGAUCACCCAUGUACGCGAUCCAUGGUCAGAAGGUAGUAAUUCGC”, the “apparent Kd” value came to 37 nM under setting [1] and 91.2 nM under setting [2].
As to “AGGUGUAGAGGAUAUCUCUUCUCUCACAUGAGGAUCACCCAUGUUCUAAAGUCCAAGGAGAGAGAAGGCUACACCA”, the “apparent Kd” value turned out to be 19.8 nM under setting [1] and 15.6 nM under setting [2].
In the case of “UCAUGGUAGCAGGAUAUGCUUGUUUUUUUUUUUGCAGAAGGGCUUACAUGAGGAUCACCCAUGUGAGAGGUCUA”, the “apparent Kd” value reads like this: under setting [1], 14.5 nM; under setting [2], 21.6 nM.
“AUAUAUAGUGUGAGGAUAUGCUGGUCCUUGGAUCAGCAGAAGGCACAUGAGGAUCACCCAUGUAGUUUAUUUUU”: the “apparent Kd” value under setting [1] worked out at 24.5 nM and the “apparent Kd” value under setting [2] is 102 nM.
Take “ACUCGACAUGAGGAUCACCCAUGUGAGGAUAUCGUUAUUUACUUUGUUUAUAGUAUCUCGAGAAGGCACAUUUG”: the “apparent Kd” value under setting [1] was determined as 18.1 nM and the “apparent Kd” value under setting [2] was determined as 54.6 nM.
“ACAUGAGGAUCACCCAUGUGAACAUAGGAUAUUGGUGAUCAGGCGUGUUAUACAGGAUAGGUCUGCGAGAAGGGUGCACGUUGC”: the “apparent Kd” value reads like this: under setting [3], 540 nM; under setting [4], 146 nM.
As for “UUCGUGCAGCUUUGCUGUACGCGUACAUGAGGAUCACCCAUGUAGGAUAUAGUAGGCAAAGCUUACUAGAAGGAUAUAGUGAUC”, the “apparent Kd” value was 47.6 nM under setting [1] and 47.3 nM under setting [2].
For “UUAUAAAGUGUGAGGAUAUGCUGGUCGAUAGAUCAGCAGAAGGCACAUGAGGAUCACCCAUGUAAUAUAUUUUA” the same measures were 52.1 nM and 222 nM.
On the same counts, the results for “UAUAUAUAGUAAGGAUAUGUAAUUAUUUUAUAAACAGAAGGUACUGACAUGAGGAUCACCCAUGUUUUAGUGUGGGCAUGUAGA” are 87.7 nM and 139 nM.
Consider “GUGUACAGAGGAUAUACAUAAGCAUGGAAACAUGCUACUUCACAUGAGGAUCACCCAUGUAGAAGGCUGUACAC”, for which the “apparent Kd” value reads like this: under setting [1], 14.5 nM; under setting [2], 15.4 nM.
With “AUUAUUUAAGUCAGGAUAUCGUAUUUAUUUAAAUACGAGAAGGGACAUGAGGAUCACCCAUGUAAUAAAUUUUA”, the “apparent Kd” value under setting [1] is 14.2 nM and the “apparent Kd” value under setting [2] was determined as 20.4 nM.
For “UUGGACGUCGUAGGAUAUGUAGGAUGUUCCUACAUGAGGAUCACCCAUGUUGACAUGGAAGAAGGACAGAAGGACGAUGUCCAU”, the “apparent Kd” value worked out at 547 nM under setting [3] and 27 nM under setting [4].
As to “CUUUUGUGAGGAUAUCUGGCUUCGAUCGUGAGAUCGAGGCUAGAGAAGGCACAUGAGGAUCACCCAUGUACCUC”, the “apparent Kd” value stood at 24.3 nM under setting [1] and 149 nM under setting [2].
On the same counts, the results for “GUCCCACAUGAGGAUCACCCAUGUGAGGAUAUGGAUUCGCUGGCCGUAGCCAGUGGAUCCAGAAGGCGCAUGAU” are 19.6 nM and 26.5 nM.
On to “UGAAGUGGCGACAUGAGGAUCACCCAUGUAUGGUAUUCAACCAGAAGGCAUGUUGAGGAAUUACAUGAGGAUAUGGGAGAUCUA”, for which the “apparent Kd” value is 314 nM under setting [3] and 121 nM under setting [4].
On to “AAAAGUAGAGGAUAUACAUGAGGAUCACCCAUGUAGAAAGGAAGUGUAUAUAUGGCGUGUAGAAGGCUGCAUGA”, for which the “apparent Kd” value under setting [1] stood at 38.3 nM and the “apparent Kd” value under setting [2] amounted to 39.2 nM.
On to “AUGUAUCACACAGGAUAUACAUGAGGAUCACCCAUGUGUCCUCCGUAAUUGACACCAAUUACGCUGUAGAAGGGUGUGAUACAU”, for which the “apparent Kd” value reads like this: under setting [1], 274 nM; under setting [2], 204 nM.
Turning to “GUAGCUAUCGGAGGAUAUUCAUACCGGAAACGGACAUGAGGAUCACCCAUGUGGCGAAAGUCUUGGGAGAAGGCCGAUAGCUAC”, the “apparent Kd” value under setting [3] amounted to 75.5 nM and the “apparent Kd” value under setting [4] is 6.28 nM.
As for “GCUACGCCUGACAUGAGGAUCACCCAUGUUAGAUUGUUAUGUCAGGAUAUUGUCUAGAAACUAGACAAGAAGGGAUGUGUAGCU”, the “apparent Kd” value is 728 nM under setting [3] and 66.5 nM under setting [4].
Turning to “CGCUAAGAUGGGUCUAAUGGACCACAGGAUAUGCUUGUACAUGAGGAUCACCCAUGUAAUAUUGUGCAGAAGGGUGGAUUCGCG”, the “apparent Kd” value under setting [3] turned out to be 66.5 nM and the “apparent Kd” value under setting [4] turned out to be 10.8 nM.
As to “CAGUGCAAUGUAGGAUAUGCUCAGGAUAACUGAGCAGAAGGACAUGAGGAUCACCCAUGUACUAUGAAAGAUAAUAAAGCACUG”, the “apparent Kd” value under setting [1] came to 14.1 nM and the “apparent Kd” value under setting [2] was determined as 18.3 nM.
As for “AUCAGCCCGUCAGGAUAUACGUCACUGCGUCAGCAGUGUGGUAAGAUCACAUGAGGAUCACCCAUGUAGAAGGGACGAGCUGAU”, the “apparent Kd” value came out at 14.2 nM under setting [1] and 261 nM under setting [2].
